Data taken from ChEMBL document CHEMBL3868583, “6-Aryl substituted 4-(4-cyanomethyl) phenylamino quinazolines as a new class of isoform-selective PI3K-alpha inhibitors” (Eur J Med Chem, 2016).

Assays:
[1] = system: Mus musculus; assay: Toxicity in Swiss mouse implanted with Swiss mouse EAC cells assessed as mortality at 25 mg/kg, ip administered for 1 to 9 days measured on day 12; type: organism-based, Ehrlich; conditions: in vivo
In short: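 1×10^7 EAC cells injected intraperitoneally into Swiss mice on day 0. Mice randomized next day: treated groups n=7, saline control n=10 (0.2 ml i.p.). Dosing i.p. days 1–9. Sacrifice on day 12; ascitic fluid collected from the peritoneal cavity. % tumor growth inhibition from total tumor cell count versus control. Body weight and mortality tracked.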

[2] = system: Mus musculus; assay: Toxicity in Swiss mouse implanted with Swiss mouse EAT cells assessed as body weight at 15 mg/kg, ip administered for 1 to 9 days measured on day 5 (reference value: 22.6 g); type: organism-based; conditions: in vivo
[3] = Downregulation of PI3Kgamma expression in human MCF7 cells at 30 uM by Western blot analysis; type: functional, cell-based
In short: (§1)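 MCF-7 or PC-3 cells (2 × 10^6) treated with compound, lysed (1 × 10^6 cells) in cold NP-40 buffer with protease inhibitors 30 min on ice, 12,000 g 10 min 4 °C. 50 µg protein per lane on SDS-PAGE, PVDF transfer, 5% milk block, primary antibody 2 h, HRP secondary 1 h, ECL on film; β-actin internal control.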

[4] = system: MCF7; assay: Induction of cell cycle arrest in human MCF7 cells assessed as accumulation at G2 phase at 30 uM after 24 hrs by propidium iodide-staining based FACS analysis (reference value: 20 %); type: functional
In short: (§2)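 MCF-7 or PC-3 cells treated at indicated concentrations for 24 h, pelleted, PBS-washed, fixed in ice-cold 70% ethanol overnight at 4 °C. RNase 0.2 mg/mL 1 h at 37 °C, propidium iodide 10 µg/mL 30 min dark. 10,000 events (FL2-A vs FL2-W) by flow cytometry; fractions in apoptosis/sub-G1, G1, S, G2-M.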

[5] = system: MCF7; assay: Induction of cell cycle arrest in human MCF7 cells assessed as accumulation at S phase at 10 uM after 24 hrs by propidium iodide-staining based FACS analysis (reference value: 30 %); type: functional; in short: as §2
[6] = system: MCF7; assay: Induction of cell cycle arrest in human MCF7 cells assessed as accumulation at S phase at 30 uM after 24 hrs by propidium iodide-staining based FACS analysis (reference value: 30 %); type: functional; in short: as §2
[7] = system: MCF7; assay: Induction of apoptosis in human MCF7 cells assessed as loss of mitochondrial membrane potential at 10 uM after 24 hrs by rhodamine-123-staining based FACS analysis (reference value: 7 % ); type: functional
In short: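 Cells (MCF-7 or PC-3) exposed to indicated concentrations for 24 h; rhodamine-123 (5 µM) added 1 h before end. Cells collected, PBS-washed; fluorescence of 10,000 events read in FL-1 by flow cytometry, loss of mitochondrial potential scored as decreased intensity.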

[8] = Anticancer activity against Swiss mouse EAT cells implanted in Swiss mouse assessed as tumor growth inhibition at 15 mg/kg, ip administered for 1 to 9 days measured on day 13 relative to control; type: functional; conditions: read-out: TGI
In short: (§3)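 Solid tumor: 1 × 10^7 EAC cells (harvested from 8-10 day ascitic Swiss mice) injected intramuscularly into right thigh of male Swiss mice, day 0; randomized next day (n=7 treated, 10 control). Dosing i.p. days 1-9; saline 0.2 ml control, 5-FU 22 mg/kg reference.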

[9] = system: Mus musculus; assay: Toxicity in Swiss mouse implanted with Swiss mouse EAT cells assessed as body weight at 25 mg/kg, ip administered for 1 to 9 days measured on day 5 (reference value: 22.6 g); type: organism-based; conditions: in vivo
[10] = system: Mus musculus; assay: Toxicity in Swiss mouse implanted with Swiss mouse EAC cells assessed as body weight at 25 mg/kg, ip administered for 1 to 9 days measured on day 1 (reference value: 22.8 g); type: organism-based, Ehrlich; conditions: in vivo
[11] = system: Mus musculus; assay: Toxicity in Swiss mouse implanted with Swiss mouse EAT cells assessed as body weight at 25 mg/kg, ip administered for 1 to 9 days measured on day 13 (reference value: 24.1 g); type: organism-based; conditions: in vivo
[12] = system: Mus musculus; assay: Toxicity in Swiss mouse implanted with Swiss mouse EAT cells assessed as body weight at 25 mg/kg, ip administered for 1 to 9 days measured on day 9 (reference value: 22.8 g); type: organism-based; conditions: in vivo
[13] = system: Mus musculus; assay: Toxicity in Swiss mouse implanted with Swiss mouse EAT cells assessed as mortality at 15 mg/kg, ip administered for 1 to 9 days measured on day 9 and 13; type: organism-based; conditions: in vivo
In short: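 EAC cells harvested from 8–10-day ascitic Swiss mice; 1×10^7 cells injected intramuscularly into right thigh of Swiss male mice on day 0. Randomized next day: treated n=7, saline control n=10 (0.2 ml i.p.). Dosing i.p. days 1–9. […] Body weight and mortality tracked.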

[14] = Anticancer activity against Swiss mouse EAT cells implanted in Swiss mouse assessed as tumor growth inhibition at 25 mg/kg, ip administered for 1 to 9 days measured on day 13 relative to control; type: functional; conditions: read-out: TGI; in short: as §3
[15] = system: Mus musculus; assay: Toxicity in Swiss mouse implanted with Swiss mouse EAC cells assessed as body weight at 25 mg/kg, ip administered for 1 to 9 days measured on day 9 (reference value: 27.7 g); type: organism-based, Ehrlich; conditions: in vivo
[16] = system: MCF7; assay: Induction of cell cycle arrest in human MCF7 cells assessed as accumulation at G1 phase at 20 uM after 24 hrs by propidium iodide-staining based FACS analysis (reference value: 50 %); type: functional; in short: as §2
[17] = system: MCF7; assay: Induction of cell cycle arrest in human MCF7 cells assessed as apoptotic cells at 30 uM after 24 hrs by propidium iodide-staining based FACS analysis (reference value: 8 %); type: functional; in short: as §2
[18] = system: Mus musculus; assay: Toxicity in Swiss mouse implanted with Swiss mouse EAC cells assessed as body weight at 25 mg/kg, ip administered for 1 to 9 days measured on day 5 (reference value: 26.2 g); type: organism-based, Ehrlich; conditions: in vivo
[19] = system: MCF7; assay: Induction of cell cycle arrest in human MCF7 cells assessed as accumulation at G2 phase at 10 uM after 24 hrs by propidium iodide-staining based FACS analysis (reference value: 20 %); type: functional; in short: as §2
[20] = target: Phosphatidylinositol 4,5-bisphosphate 3-kinase catalytic subunit beta isoform (Homo sapiens, UniProt P42338); assay: Inhibition of PI3Kbeta (unknown origin) using diC8 PIP2 as substrate up to 20 uM after 60 mins by ADP-glo assay
Phosphatidylinositol 4,5-bisphosphate 3-kinase catalytic subunit beta isoform, sequence (P42338 whole entry, looked up, canonical isoform): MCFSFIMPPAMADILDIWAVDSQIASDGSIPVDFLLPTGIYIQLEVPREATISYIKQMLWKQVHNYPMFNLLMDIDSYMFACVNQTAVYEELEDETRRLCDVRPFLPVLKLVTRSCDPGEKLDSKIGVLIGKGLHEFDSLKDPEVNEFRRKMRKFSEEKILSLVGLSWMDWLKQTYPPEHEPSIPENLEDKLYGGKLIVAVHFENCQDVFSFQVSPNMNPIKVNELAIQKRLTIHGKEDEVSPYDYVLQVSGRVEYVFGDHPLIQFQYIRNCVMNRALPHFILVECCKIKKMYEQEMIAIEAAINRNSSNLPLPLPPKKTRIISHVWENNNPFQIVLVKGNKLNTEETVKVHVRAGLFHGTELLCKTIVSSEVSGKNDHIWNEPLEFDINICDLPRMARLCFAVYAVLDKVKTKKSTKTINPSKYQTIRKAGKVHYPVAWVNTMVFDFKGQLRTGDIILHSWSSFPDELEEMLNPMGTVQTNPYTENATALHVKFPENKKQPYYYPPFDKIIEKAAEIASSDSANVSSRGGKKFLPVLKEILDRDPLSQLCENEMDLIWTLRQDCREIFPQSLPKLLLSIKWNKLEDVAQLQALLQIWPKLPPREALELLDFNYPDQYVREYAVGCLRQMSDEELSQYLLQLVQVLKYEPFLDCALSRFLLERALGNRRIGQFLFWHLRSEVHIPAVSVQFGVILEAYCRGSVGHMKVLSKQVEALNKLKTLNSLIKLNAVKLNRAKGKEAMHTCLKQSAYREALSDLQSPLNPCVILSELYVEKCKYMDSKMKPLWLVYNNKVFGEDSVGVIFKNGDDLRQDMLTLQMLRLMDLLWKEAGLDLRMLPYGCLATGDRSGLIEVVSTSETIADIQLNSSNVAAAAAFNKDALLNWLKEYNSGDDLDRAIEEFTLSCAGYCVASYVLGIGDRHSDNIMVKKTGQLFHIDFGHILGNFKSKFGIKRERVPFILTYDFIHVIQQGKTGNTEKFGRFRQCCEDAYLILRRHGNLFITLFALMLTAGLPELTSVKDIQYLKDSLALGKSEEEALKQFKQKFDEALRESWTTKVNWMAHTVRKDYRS

[21] = Downregulation of PI3Kbeta expression in human PC3 cells at 30 uM by Western blot analysis; type: functional, cell-based; conditions: PC-3; in short: as §1
[22] = Downregulation of PI3Kalpha expression in human PC3 cells at 30 uM by Western blot analysis; type: functional, cell-based; conditions: PC-3; in short: as §1
[23] = Cytotoxicity against human PC3 cells assessed as cell growth inhibition after 12 hrs by MTT assay; type: functional; conditions: PC-3, 12 h
[24] = system: Mus musculus; assay: Toxicity in Swiss mouse implanted with Swiss mouse EAC cells assessed as body weight at 70 mg/kg, ip administered for 1 to 9 days measured on day 1 (reference value: 22.8 g); type: organism-based, Ehrlich; conditions: in vivo
[25] = Anticancer activity against Swiss mouse EAC cells implanted in Swiss mouse assessed as tumor growth inhibition at 70 mg/kg, ip administered for 1 to 9 days measured on day 12 relative to control; type: functional; conditions: Ehrlich, read-out: TGI
In short: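 Swiss mice given 1 × 10^7 EAC cells i.p. on day 0, randomized next day (treated n=7, control n=10). Compound given i.p. days 1-9; saline control (0.2 ml i.p.), 5-fluorouracil 20 mg/kg i.p. reference. Sacrificed day 12; ascitic fluid collected; % TGI from total peritoneal tumor cell count versus control.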

## N#CCc1ccc(Nc2ncnc3ccc(-c4ccc5[nH]ccc5c4)cc23)cc1
[1]
  Activity: Non-Toxic
[2]
  Activity: 20 g
[3]
  Activity: 6%
[4]
  Activity: 4%
[5]
  Activity: 40%
[6]
  Activity: 53%
[7]
  Activity: 12%
[8]
  inhibition in vivo at 15 mg/kg: 34.3%
[9]
  Activity: 20.61 g
[10]
  Activity: 20.57 g
[11]
  Activity: 21.81 g
[12]
  Activity: 21 g
[13]
  Activity: Non-Toxic
[14]
  inhibition in vivo at 25 mg/kg: 36.5%
[15]
  Activity: 22.57 g
[16]
  Activity: 51%
[17]
  Activity: 37%
[18]
  Activity: 22 g
[19]
  Activity: 1%

## N#CCc1ccc(Nc2ncnc3ccc(-c4cncc5ccccc45)cc23)cc1
[20]
  inhibition: 0%
[21]
  Activity: 42%
[22]
  Activity: 100%
[23]
  GI50: 189 µM
[24]
  Activity: 21.42 g
[25]
  inhibition in vivo at 70 mg/kg: 25.8%
